Experimental data published in publication PMC2738596 (Biochimica et biophysica acta, 2008).
“Also recorded” adds a separate entry of the source. Like-named read-outs stand apart in the source and are kept apart here. Ends that are not written are not given here.

Assays:
[1] = molecular target: ryanodine-modified RyR2 (Canis lupus familiaris, UniProt A0A8I3MT21); experiment: Peptide/IpTxA action on ryanodine-modified RyR2 in planar lipid bilayers; type: biochemical, dog
[2] = tested on: RyR2 with IpTxA; experiment: Interaction of peptides with IpTxA-modified RyR2 in planar lipid bilayers; type: biochemical, dog; details: for apparent dissociation constant from RyR2 (1/dwell time): 500 µM KIFMK
Summary of the method: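 Dog cardiac RyR2 was recorded in planar bilayers with HEPES-Ca2+ trans and HEPES-Tris cis at pH 7.4, Ca2+/caffeine-activated, with cytosolic IpTxA at 50 nM and Vm +10 mV. Peptide was then added cis. Block events (dwell time, number, P_block = fraction of time at baseline) were scored frame-by-frame on 4-min records, separately during full openings and during IpTxA-induced substates. Means ± S.E.M.; paired t-test.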

[3] = molecular target: T1, cardiac RyR2 (Canis lupus familiaris, UniProt A0A8I3MT21); experiment: Induction of subconductance states; type: biochemical, dog
T1 sequence (A0A8I3MT21 1-4967): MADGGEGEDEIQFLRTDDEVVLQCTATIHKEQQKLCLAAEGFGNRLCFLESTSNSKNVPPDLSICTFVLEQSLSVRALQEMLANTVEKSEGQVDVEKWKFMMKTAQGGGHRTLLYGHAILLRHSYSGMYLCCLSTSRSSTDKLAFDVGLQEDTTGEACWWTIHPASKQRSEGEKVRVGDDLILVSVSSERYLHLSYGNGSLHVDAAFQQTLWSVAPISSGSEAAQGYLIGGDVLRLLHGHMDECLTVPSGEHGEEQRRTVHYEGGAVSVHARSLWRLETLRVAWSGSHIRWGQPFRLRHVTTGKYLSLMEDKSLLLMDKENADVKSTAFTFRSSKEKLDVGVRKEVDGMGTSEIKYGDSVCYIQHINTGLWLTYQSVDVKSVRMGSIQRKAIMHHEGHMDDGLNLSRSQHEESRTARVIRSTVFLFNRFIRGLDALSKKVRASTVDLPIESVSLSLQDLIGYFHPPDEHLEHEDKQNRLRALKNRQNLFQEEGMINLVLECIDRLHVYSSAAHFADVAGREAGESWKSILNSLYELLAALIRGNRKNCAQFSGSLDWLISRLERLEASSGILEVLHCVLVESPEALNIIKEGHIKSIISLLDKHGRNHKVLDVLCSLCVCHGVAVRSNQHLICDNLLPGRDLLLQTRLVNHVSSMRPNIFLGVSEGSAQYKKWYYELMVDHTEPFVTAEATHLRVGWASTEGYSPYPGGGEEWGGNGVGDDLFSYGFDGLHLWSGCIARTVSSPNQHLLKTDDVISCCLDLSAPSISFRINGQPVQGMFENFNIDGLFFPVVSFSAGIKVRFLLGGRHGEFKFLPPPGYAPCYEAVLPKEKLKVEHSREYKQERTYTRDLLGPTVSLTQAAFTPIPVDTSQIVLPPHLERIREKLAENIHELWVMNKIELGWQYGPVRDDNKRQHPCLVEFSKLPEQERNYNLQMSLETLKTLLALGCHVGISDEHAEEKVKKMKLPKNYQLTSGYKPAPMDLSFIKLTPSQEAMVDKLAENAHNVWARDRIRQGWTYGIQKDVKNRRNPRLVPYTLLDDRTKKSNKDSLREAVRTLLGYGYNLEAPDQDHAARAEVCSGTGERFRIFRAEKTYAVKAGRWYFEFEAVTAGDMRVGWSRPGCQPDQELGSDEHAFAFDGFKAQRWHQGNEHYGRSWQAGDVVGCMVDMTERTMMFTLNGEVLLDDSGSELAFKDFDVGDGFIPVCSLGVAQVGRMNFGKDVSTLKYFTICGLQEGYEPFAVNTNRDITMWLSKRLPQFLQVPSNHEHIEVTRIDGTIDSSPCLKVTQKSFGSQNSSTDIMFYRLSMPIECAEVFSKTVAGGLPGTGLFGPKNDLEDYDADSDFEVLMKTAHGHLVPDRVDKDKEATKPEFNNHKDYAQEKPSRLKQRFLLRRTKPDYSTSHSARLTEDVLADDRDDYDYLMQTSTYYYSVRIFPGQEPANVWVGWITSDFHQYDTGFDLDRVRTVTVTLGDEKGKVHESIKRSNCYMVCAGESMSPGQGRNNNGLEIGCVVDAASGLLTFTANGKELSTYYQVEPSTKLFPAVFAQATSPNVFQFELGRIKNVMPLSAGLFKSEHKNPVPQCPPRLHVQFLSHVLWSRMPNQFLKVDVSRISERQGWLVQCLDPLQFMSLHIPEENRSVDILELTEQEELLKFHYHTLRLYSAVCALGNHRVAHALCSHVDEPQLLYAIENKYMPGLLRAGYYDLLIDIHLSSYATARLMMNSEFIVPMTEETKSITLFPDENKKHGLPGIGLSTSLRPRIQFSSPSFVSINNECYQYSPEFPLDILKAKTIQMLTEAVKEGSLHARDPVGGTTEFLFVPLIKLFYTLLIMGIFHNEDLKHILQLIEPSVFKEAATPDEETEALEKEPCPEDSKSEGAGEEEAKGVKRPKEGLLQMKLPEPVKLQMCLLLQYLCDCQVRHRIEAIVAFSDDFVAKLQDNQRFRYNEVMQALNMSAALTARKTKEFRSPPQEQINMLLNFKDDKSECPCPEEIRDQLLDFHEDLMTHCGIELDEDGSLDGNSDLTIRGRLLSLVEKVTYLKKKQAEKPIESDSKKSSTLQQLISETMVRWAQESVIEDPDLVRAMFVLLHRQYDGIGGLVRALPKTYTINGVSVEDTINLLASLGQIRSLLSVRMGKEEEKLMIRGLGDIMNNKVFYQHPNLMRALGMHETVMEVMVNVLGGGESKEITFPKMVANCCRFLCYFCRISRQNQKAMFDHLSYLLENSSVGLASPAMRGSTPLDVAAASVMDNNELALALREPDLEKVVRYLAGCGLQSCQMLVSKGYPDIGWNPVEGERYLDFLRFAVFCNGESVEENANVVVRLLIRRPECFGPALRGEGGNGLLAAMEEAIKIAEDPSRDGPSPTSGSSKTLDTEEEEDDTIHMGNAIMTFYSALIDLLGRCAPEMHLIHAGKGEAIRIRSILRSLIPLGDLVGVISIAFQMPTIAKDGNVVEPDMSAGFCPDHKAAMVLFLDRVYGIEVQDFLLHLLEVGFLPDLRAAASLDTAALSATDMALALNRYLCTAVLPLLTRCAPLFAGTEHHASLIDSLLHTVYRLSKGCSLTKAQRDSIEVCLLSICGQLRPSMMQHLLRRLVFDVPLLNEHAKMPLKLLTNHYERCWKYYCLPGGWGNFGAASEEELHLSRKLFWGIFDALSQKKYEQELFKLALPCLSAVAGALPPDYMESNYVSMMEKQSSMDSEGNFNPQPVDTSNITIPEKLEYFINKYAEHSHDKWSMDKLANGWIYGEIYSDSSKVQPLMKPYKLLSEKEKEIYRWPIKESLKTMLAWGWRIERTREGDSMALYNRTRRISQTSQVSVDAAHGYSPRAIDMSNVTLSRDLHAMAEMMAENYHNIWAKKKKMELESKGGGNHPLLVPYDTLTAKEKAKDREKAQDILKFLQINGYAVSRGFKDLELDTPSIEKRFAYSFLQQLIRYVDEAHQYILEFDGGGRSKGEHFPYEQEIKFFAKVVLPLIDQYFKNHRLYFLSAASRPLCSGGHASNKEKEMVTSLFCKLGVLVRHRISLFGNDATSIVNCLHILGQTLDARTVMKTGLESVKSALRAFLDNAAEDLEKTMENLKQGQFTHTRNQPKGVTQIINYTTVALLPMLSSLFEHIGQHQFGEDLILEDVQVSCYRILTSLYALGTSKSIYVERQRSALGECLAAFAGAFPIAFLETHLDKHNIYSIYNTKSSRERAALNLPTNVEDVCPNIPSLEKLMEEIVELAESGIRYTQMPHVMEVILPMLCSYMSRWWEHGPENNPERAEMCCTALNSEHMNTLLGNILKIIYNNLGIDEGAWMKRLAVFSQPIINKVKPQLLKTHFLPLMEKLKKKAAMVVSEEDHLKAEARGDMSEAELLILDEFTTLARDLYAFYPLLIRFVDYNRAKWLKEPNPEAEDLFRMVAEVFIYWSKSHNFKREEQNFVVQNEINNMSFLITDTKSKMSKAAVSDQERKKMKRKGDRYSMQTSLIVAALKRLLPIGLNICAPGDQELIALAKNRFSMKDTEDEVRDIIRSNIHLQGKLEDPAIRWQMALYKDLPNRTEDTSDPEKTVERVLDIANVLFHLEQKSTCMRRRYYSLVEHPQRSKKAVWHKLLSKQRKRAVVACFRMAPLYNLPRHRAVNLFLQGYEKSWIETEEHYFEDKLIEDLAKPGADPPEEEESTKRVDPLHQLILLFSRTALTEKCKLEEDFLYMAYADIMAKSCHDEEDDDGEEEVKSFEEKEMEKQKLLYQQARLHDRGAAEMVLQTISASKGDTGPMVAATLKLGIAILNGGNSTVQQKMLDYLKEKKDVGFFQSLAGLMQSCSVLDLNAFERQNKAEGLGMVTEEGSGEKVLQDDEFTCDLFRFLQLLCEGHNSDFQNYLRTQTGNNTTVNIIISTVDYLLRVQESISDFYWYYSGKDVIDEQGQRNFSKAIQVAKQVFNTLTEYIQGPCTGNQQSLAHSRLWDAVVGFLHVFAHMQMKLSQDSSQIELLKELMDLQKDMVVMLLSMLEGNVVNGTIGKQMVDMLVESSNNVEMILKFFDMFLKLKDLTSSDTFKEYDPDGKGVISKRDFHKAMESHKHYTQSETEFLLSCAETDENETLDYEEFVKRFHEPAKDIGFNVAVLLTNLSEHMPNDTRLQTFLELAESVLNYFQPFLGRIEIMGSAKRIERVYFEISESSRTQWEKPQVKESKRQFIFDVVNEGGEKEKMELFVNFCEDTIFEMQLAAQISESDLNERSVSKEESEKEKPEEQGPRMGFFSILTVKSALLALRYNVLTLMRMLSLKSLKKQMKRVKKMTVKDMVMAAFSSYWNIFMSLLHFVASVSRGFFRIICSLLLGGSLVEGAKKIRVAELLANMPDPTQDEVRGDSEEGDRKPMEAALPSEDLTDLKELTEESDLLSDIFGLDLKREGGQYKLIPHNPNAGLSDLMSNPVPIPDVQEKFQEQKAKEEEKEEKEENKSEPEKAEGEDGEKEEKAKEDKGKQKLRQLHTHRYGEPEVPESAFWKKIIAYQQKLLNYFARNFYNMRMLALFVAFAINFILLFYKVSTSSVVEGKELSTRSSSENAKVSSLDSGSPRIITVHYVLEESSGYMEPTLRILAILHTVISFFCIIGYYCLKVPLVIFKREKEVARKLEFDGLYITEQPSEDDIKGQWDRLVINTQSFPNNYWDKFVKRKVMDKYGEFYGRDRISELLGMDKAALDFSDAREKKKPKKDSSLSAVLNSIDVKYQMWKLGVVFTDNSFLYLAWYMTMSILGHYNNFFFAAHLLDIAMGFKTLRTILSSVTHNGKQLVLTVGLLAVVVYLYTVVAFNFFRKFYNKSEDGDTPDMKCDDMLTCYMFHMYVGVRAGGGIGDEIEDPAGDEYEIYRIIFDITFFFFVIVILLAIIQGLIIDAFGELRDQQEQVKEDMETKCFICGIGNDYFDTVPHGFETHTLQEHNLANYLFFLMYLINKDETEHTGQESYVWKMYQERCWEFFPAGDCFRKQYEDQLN
Summary of the method: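 Dog ventricular SR microsomes fused into PE/PS/PC (5:4:1) bilayers. Solutions: cis HEPES 250 mM/Tris 118 mM, trans HEPES 250 mM/Ca(OH)2 53 mM, pH 7.4. Cytosolic Ca2+ buffered with BAPTA/dibromo-BAPTA; Ca2+/caffeine-activated channel; peptide added cis. Four-minute records were filtered at 500 Hz (Vm ≥0) or 400 Hz (Vm <0). P_substate = substate time/total time, scored frame-by-frame (100 ms frames, events >3 ms) or from Gaussian-fitted all-points histograms. Paired t-test.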

[4] = molecular target: T1, cardiac RyR2; type: biochemical, dog
[5] = tested on: RyRs; details: ryanodine locks channels open; ref [3], [45]; cited from earlier work
[6] = molecular target: RyR2 (ryanodol-modified) (Canis lupus familiaris, UniProt A0A8I3MT21); type: biochemical, dog; details: for probability of ryanodol-induced modification: n=5 paired (Fig. 6)
RyR2 (ryanodol-modified), sequence (A0A8I3MT21 1-4967): as above

[7] = tested on: SR microsomes; details: ref [19], [26], [55]; cited from earlier work
[8] = Shaker B 2 µM n=4, KIFMK 500 µM n=8
[9] = 500 µM KIFMK, frame by frame analysis
[10] = IpTxA plus ryanodol, +10 mV, 40 min
[11] = ryanodol, control before IpTxA (Fig. 7A, B)

ryanodine-modified RyR2, sequence (A0A8I3MT21 1-4967): as above

With `CC[C@H](C)[C@H](NC(=O)[C@H](CCCCN)NC(C)=O)C(=O)N[C@@H](Cc1ccccc1)C(=O)N[C@@H](CCSC)C(=O)N[C@@H](CCCCN)C(N)=O` [KIFMK, acetyl-KIFMK-amide] the “predominant substate level, of the ryanodine-modified conductance” value ([1]; KIFMK 500 µM) was ~ 52%, the block dwell time ([1]; KIFMK 500 µM, ryanodine-modified, n=6) was 29.9 ± 10.5 ms and the “increase of block dwell time with ryanodine” value ([1]; KIFMK 500 µM, n=6) was 316 ± 62%. For the same compound, the “substate amplitude level 1, of full openings of ryanodine-modified channel” value [1, 8] was 31 ± 1%, the “substate amplitude level 2, of full openings of ryanodine-modified channel” value [1, 8] was 51 ± 1% and the “substate amplitude level 3, of full openings of ryanodine-modified channel” value [1, 8] was 75 ± 1%. For the same compound, the “decrease of probability of block on changing 0 mV to +20 mV” value ([1]; in the presence of ryanodine) was 83%, the “decrease of probability of substates on changing 0 mV to +20 mV” value ([1]; in the presence of ryanodine) was 61% and the “action during IpTxA-induced substates versus full openings” value ([2]; 50 nM IpTxA, +10 mV, Peptide A 20 µM, Shaker B 40 µM, KIFMK 500 µM) was “able to block the IpTxA-modified channel; also recorded: the probability of blocking the channels was significantly lower during IpTxA-induced substates than during full openings”. The “apparent dissociation constant from RyR2 (1/dwell time)” value ([2]; during IpTxA substates, 50 nM IpTxA, +10 mV) was 3.1 s⁻¹, the “apparent dissociation constant from RyR2 (1/dwell time)” value ([2]; during full openings, 50 nM IpTxA, +10 mV) was 166 s⁻¹ and the “action during IpTxA-ryanodine sub-substates” value ([2]; ryanodine-modified RyR2 with IpTxA, results not shown) was “only induced some block events”. For the same compound, the “increase in frequency of substates” value ([3]; 500 µM KIFMK vs before addition, n=5 paired observations) was 37 ± 9 times, the “substate level 1, of full conductance” value [3, 9] was ~ 27.3 ± 0.3% and the “substate level 2, of full conductance” value [3, 9] was about 48.6 ± 0.7%. The “substate level 3, of full conductance” value [3, 9] was about 72.3 ± 0.5%, the frequency of substates ([3]; 500 µM KIFMK, n=5 paired observations, control 0.9 ± 0.3) was 22.1 ± 4.4 events/min and the “substate amplitude level 1, in the absence of ryanodine” value ([3]; KIFMK, n=8) was 27 ± 1%. For the same compound, the “substate amplitude level 3, in the absence of ryanodine” value ([3]; KIFMK, n=8) was 74 ± 2%, the “substate level, ~30% of full RyR2 conductance” value ([3]; discussion summary) was ~ 30% and the “substate level, ~50% of full RyR2 conductance” value ([3]; discussion summary) was about 50%. For the same compound, the “substate level, ~70% of full RyR2 conductance” value ([3]; discussion summary) was about 70%, the “duration of block events” value ([4]; 0 mV) was “intermediate duration” and the “mean duration of block events” value ([4]; 0 mV, Peptide A n=4, KIFMK n=6, mean ± SEM) was 5.3 ± 0.3 ms. The “d (fraction of the membrane potential acting at the site)” value ([4]; Woodhull fit, z = 6 Peptide A, 7 Shaker B, 2 KIFMK) was 1.2 ± 0.3.

In the case of ryanodine, the “effect of ryanodine on channel gating” value ([1]; 2 µM ryanodine) is listed as “channels are locked open; closures are brief and extremely rare” and the “slope conductance of modified state, of full openings” value [5] is listed as ~ 40%.

In the case of `CC(C)[C@@]1(O)[C@@H](O)[C@@]2(O)[C@@]3(C)C[C@]4(O)O[C@@]5([C@H](O)[C@@H](C)CC[C@]35O)[C@@]2(O)[C@]14C` [ryanodol], the “probability of R (ryanodol alone) after IpTxA” value ([6]; 50 nM IpTxA) is reported as “decreased dramatically”, the “probability of ryanodol-induced modification” value ([6]; 20 µM ryanodol, 0 mV, before Peptide A) is reported as 0.58 ± 0.04 and the “probability of ryanodol-induced modification” value ([6]; 20 µM ryanodol, 0 mV, with 5 µM Peptide A) is reported as 0.76 ± 0.05. The “action on ryanodol-modified RyR2 or on ryanodol binding” value ([6]; 20 µM ryanodol, 5 µM Peptide A, 0 mV) was “increased dwell times for ryanodol-modified states”, the “number of R substate events” value [6, 10] was 98 events and the “number of transitions R→Open” value [6, 10] was 5 times. The “number of transitions i→R+i” value [6, 10] was 6 times, the “decrease of probability of ryanodol modification from 0 to +20 mV” value ([6]; n=6) was 52 ± 11% and the “relative rate of transition i→R+i” value ([6]; ryanodol binding to IpTxA-modified channel, +10 mV) was 14.6. For the same compound, the “relative rate of transition Open→R” value ([6]; ryanodol binding to open channel, +10 mV) was 130, the “relative rate of transition R+i→i” value ([6]; ryanodol dissociation with IpTxA bound, +10 mV) was 144 and the “preferred sequence of binding Open→R→R+i, share of cases” value ([6]; ryanodol first, then IpTxA, +10 mV) was 93%. The “probability of full opening” value [6, 11] was ~ 80%, the “probability of ryanodol state” value [6, 11] was ~ 20% and the “total probability of ryanodol binding (R and R+i), increased” value ([6]; with 50 nM IpTxA, all voltages tested but +30 mV) was ~ 40%.

With `Cn1c(=O)c2c(ncn2C)n(C)c1=O` [caffeine] the “Po with Ca2+ and caffeine” value ([4]; most channels, Ca2+ 10 µM + caffeine 5 mM, before peptides) was over 0.9.

For TSAQKAKAEERKRRKMSRGL [Peptide A], the “[3H] ryanodine binding to SR microsomes” value [7] is listed as “enhances [^3H] ryanodine binding to SR microsomes”.
